Test results reported in ChEMBL document CHEMBL2021781, “Dual targeting of histone deacetylase and topoisomerase II with novel bifunctional inhibitors” (J Med Chem, 2012).
Calls of active or inactive are those of the source. The rule behind the calls is not given here.

Assays:
[1] = target: Histone deacetylase (HDAC1 and HDAC2) (Homo sapiens, UniProt Q13547+Q92769); experiment: Inhibition of HDAC1/2 in human HeLa cell nuclear extract using Fluor de Lys as substrate after 15 mins by fluorometric analysis; format: protein assay
Histone deacetylase 1 = Histone deacetylase 1 (Homo sapiens, UniProt Q13547); experiment: Inhibition of HDAC1 in human HeLa cell nuclear extract using Fluor de Lys as substrate after 15 mins by fluorometric analysis
Histone deacetylase 1, sequence (Q13547 whole entry): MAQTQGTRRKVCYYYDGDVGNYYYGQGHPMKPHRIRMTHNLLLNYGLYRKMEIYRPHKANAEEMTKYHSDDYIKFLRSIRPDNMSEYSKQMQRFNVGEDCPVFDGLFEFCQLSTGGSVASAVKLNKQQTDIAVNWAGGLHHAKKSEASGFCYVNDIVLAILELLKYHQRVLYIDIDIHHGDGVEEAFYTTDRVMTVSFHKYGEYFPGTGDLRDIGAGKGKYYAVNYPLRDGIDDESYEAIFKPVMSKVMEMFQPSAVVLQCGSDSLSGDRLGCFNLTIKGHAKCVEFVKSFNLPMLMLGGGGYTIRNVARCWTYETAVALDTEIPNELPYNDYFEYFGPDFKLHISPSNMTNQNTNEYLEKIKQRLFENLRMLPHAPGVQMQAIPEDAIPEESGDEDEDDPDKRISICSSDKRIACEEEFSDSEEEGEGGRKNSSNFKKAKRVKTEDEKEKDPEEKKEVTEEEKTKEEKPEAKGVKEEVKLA

SK-MES-1 = experiment: Antiproliferative activity against human SKMES1 cells after 72 hrs by MTS assay; format: functional, cell-based; settings: SK-MES-1, 72 h
MCF7 = experiment: Antiproliferative activity against human MCF7 cells after 72 hrs by MTS assay; format: functional, cell-based; settings: MCF7, 72 h
[2] = target: Histone deacetylase (Homo sapiens) (UniProt Q13547+O15379+Q9UBN7+Q92769+Q9UQL6+Q8WUI4+Q9BY41+Q96DB2+P56524+Q9UKV0+Q969S8); experiment: Inhibition of HDAC in human DU145 cells assessed as upregulation of p21 expression at IC50 concentration after 4 hrs by Western blot analysis relative to control; format: cell-based; settings: DU-145
Outline: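 Lysed in RIPA with protease inhibitors, cleared 14,000 RPM at 4°C. Immunoblotted, probing acetylated versus total tubulin; p21 also checked. Near-infrared detection at 700/800 nm.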

[3] = target: DNA topoisomerase 2-alpha (Homo sapiens) (UniProt P11388); experiment: Inhibition of topoisomerase 2 in human DU145 cells assessed as stabilization of enzyme-DNA cleavage complex at 130 nM after 30 mins by immunoblot analysis relative to control; format: cell-based; settings: DU-145
DNA topoisomerase 2-alpha (Homo sapiens), sequence (P11388 whole entry): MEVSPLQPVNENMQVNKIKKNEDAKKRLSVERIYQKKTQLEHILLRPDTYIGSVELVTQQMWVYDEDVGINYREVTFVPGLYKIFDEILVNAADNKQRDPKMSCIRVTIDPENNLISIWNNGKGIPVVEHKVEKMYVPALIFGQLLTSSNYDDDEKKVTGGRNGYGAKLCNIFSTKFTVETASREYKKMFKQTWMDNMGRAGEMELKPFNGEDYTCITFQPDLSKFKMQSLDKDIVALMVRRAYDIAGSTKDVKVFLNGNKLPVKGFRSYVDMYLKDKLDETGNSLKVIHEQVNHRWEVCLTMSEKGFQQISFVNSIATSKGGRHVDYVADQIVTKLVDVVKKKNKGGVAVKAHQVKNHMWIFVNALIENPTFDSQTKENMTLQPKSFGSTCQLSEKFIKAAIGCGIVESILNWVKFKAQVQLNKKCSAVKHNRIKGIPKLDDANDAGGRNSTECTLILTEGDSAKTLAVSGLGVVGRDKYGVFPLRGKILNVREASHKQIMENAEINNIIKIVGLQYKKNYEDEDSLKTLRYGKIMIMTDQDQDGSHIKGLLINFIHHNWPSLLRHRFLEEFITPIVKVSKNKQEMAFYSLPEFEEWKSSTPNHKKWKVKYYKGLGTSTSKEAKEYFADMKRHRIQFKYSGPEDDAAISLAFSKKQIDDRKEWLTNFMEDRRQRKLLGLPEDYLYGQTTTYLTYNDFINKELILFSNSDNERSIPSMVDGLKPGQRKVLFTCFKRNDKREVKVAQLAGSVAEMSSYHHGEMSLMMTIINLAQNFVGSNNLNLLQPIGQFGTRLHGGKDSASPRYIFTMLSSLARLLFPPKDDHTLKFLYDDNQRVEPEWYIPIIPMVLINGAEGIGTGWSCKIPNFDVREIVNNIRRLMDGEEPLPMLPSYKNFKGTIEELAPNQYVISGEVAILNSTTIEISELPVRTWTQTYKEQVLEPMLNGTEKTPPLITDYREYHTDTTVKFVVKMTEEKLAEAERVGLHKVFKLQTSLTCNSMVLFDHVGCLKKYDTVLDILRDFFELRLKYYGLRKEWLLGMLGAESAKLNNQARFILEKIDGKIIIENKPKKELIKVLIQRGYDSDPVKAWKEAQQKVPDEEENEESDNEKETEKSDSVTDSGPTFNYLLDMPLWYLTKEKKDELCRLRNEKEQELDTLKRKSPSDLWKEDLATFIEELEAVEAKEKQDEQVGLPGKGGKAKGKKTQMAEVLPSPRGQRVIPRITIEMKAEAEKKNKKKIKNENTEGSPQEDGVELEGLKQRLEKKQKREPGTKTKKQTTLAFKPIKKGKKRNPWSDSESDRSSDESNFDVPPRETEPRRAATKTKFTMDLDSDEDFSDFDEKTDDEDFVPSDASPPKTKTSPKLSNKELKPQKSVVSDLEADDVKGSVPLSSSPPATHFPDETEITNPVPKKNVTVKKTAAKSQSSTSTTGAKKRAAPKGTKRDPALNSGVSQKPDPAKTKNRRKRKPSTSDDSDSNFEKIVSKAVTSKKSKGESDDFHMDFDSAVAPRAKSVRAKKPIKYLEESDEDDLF
Outline: (§1)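 DU-145 cells dosed 30 min or 72 h; controls given 0.1% DMSO. 72 h samples equalized to the 30 min cell count before lysis in 1% sarkosyl. Lysates spun on a CsCl gradient at 31,000 RPM, room temperature, 12 h. Fractions holding Topo II–DNA complexes found by A260, slot-blotted onto nitrocellulose, and immunoblotted for Topo II.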

[4] = target: DNA topoisomerase 2-alpha (Homo sapiens) (UniProt P11388); experiment: Inhibition of topoisomerase 2 in human DU145 cells assessed as stabilization of enzyme-DNA cleavage complex at 130 nM after 72 hrs by immunoblot analysis; format: cell-based; settings: DU-145; outline: as §1
[5] = Drug uptake in human DU145 cell cytosol at 1 uM after 4 hrs by confocal microscopic analysis; format: ADME, cell-based, DU-145
Outline: (§2)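 Cells plated on glass coverslips 24 h ahead, then given fresh media with compound at 1 μM for 4 h. After a PBS wash, coverslips were mounted and intracellular distribution imaged by confocal microscopy, excitation 488 nm. Done in DU-145 cells, with A549 lung tumor cells also examined.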

[6] = Drug uptake in human A549 cell perinuclear region at 1 uM after 4 hrs by confocal microscopic analysis; format: ADME, cell-based; settings: a549, 4 h; outline: as §2
[7] = Drug uptake in human A549 cell cytosol at 1 uM after 4 hrs by confocal microscopic analysis; format: ADME, cell-based; outline: as §2

Compound `COc1cccc2c1C(=O)c1c(O)c3c(c(O)c1C2=O)C[C@@](O)(C(C)=O)C[C@@H]3O[C@H]1C[C@H](NCc2ccc(NC(=O)CCCCCCC(=O)NO)cc2)[C@H](O)[C@H](C)O1` has an IC50 [1] of 64.7 nM, an IC50 (Histone deacetylase 1) of 47 nM and an IC50 (SK-MES-1) of 470 nM. The IC50 (MCF7) was 990 nM, the Activity [2] was “inactive” and the inhibition [3] was “inactive”. For the same compound, the inhibition [4] was “Active”, the Drug uptake [5] was “Active” and the Drug uptake [6] was “Active”. The Drug uptake [7] was “Active”.
